Columns and labels:
Type in all cases: cell-based
[1] = molecular target: T1, Short transient receptor potential channel 6 (Mus musculus, UniProt Q61143); assay: Agonist activity at mouse TRPC6 expressed in HEK293 cells co-expressing Gq11-PLCbeta fused M5 receptor assessed as increase in intracellular calcium level measured for 2.5 mins by Fluo-8-AM dye-based fluorescence assay
T1 sequence (Q61143 whole entry): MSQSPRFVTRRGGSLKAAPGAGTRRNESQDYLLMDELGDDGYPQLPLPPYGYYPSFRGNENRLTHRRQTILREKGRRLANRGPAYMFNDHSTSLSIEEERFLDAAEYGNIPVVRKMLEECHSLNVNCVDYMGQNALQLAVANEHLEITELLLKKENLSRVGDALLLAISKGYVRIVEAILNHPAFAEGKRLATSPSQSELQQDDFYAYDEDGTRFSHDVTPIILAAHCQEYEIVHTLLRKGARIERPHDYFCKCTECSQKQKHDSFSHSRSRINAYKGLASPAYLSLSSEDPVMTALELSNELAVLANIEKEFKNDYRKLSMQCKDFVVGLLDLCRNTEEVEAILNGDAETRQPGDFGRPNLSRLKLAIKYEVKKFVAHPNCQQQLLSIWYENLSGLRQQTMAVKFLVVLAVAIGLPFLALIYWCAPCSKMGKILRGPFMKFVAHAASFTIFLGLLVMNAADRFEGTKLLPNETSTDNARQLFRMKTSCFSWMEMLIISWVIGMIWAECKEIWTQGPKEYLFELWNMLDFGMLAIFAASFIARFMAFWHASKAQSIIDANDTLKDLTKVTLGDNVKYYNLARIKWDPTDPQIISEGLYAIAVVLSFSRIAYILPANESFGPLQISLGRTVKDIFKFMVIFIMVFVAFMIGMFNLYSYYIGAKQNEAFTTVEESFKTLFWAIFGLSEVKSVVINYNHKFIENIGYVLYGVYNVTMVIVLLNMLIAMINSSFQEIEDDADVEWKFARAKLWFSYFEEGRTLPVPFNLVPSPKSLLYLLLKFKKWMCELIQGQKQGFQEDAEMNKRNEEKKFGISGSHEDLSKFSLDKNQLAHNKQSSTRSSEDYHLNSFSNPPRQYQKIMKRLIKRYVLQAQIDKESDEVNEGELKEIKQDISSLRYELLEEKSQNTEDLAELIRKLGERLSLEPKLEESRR

[2] = molecular target: T2, Short transient receptor potential channel 4 (Mus musculus, UniProt Q9QUQ5); assay: Antagonist activity at mouse TRPC4beta expressed in HEK293 cells co-expressing MOR decrease in DAMGO-evoked intracellular calcium level by Fluo-8-AM dye-based fluorescence assay
T2 sequence (Q9QUQ5 whole entry): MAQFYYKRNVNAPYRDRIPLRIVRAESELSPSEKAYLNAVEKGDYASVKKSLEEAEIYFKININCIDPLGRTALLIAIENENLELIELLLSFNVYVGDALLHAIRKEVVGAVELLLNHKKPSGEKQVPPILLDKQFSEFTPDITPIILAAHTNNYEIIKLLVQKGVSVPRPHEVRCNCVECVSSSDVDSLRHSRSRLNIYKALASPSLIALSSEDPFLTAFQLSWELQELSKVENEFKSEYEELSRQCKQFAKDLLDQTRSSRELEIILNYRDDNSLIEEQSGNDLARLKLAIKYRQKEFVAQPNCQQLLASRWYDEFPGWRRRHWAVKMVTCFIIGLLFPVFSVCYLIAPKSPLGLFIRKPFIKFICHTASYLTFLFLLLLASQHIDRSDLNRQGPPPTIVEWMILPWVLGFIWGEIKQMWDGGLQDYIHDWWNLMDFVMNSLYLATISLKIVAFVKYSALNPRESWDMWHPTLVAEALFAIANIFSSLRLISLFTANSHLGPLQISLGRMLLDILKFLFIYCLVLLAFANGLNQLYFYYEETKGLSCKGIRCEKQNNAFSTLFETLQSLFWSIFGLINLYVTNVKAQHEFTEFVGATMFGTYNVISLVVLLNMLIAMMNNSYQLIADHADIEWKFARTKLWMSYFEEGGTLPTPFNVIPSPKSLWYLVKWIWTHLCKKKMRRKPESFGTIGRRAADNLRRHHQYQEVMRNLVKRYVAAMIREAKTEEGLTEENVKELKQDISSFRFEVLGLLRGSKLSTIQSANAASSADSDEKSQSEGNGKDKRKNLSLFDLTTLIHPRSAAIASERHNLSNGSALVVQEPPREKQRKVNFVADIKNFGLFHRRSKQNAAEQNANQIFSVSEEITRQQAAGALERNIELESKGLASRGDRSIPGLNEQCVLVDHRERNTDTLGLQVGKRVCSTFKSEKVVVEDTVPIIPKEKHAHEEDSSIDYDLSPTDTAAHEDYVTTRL
Summary of the method: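 MOR/TRPC4β HEK293 cells loaded with Ca2+ dye. Compound given before 1 μM DAMGO. IC50 estimated from one experiment in triplicate.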

HEK293 = assay: Induction of intracellular calcium level in HEK293 cells at 100 uM measured for 2.5 mins by Fluo-4-AM dye based FLIPR assay; details: human, hek293, 2.5 min

CCC(=O)N1CCC(C)(c2cc(O)n3nc(C)c(-c4ccc(F)cc4)c3n2)CC1
EC50 [1]: Not Active | IC50 [2]: Not Active

Cc1nn2c(O)cc(C3(C)CCN(C(=O)C(C)(C)C)CC3)nc2c1-c1ccc(F)cc1
EC50 [1]: Not Active | IC50 [2]: Not Active

CCOC(=O)N1CCC(c2cc(O)n3nc(C)c(-c4ccc([N+](=O)[O-])cc4)c3n2)CC1
EC50 ([1]; read-out: EC50): 2 µM | IC50 [2]: Not Active

CCOC(=O)N1CCC(C)(c2cc(O)n3nc(C)c(-c4ccc([N+](=O)[O-])cc4)c3n2)CC1
EC50 ([1]; read-out: EC50): 8 µM | IC50 [2]: Not Active

C[N+](C)(C)CCOC(N)=O.[Cl-] [CARBACHOL]
Activity (HEK293): Toxic

Cc1nn2c(O)cc(C3(C)CCN(C(=O)OC(C)(C)C)CC3)nc2c1-c1ccc(F)cc1
EC50 [1]: Not Active | IC50 [2]: Not Active

CCC(=O)N1CCC(c2cc(O)n3nc(C)c(-c4ccc(F)cc4)c3n2)CC1
EC50 ([1]; read-out: EC50): 28.8 µM | IC50 ([2]; read-out: IC50): 35 µM

COc1ccc(S(=O)(=O)N2CCC(C)(c3cc(O)n4nc(C)c(-c5ccc(F)cc5)c4n3)CC2)cc1
EC50 [1]: Not Active | IC50 [2]: Not Active

Cc1nn2c(O)cc(C3(C)CCN(S(=O)(=O)c4c(F)cccc4F)CC3)nc2c1-c1ccc([N+](=O)[O-])cc1
EC50 [1]: Not Active | IC50 [2]: Not Active

COc1ccc(CC(=O)N2CCC(C)(c3cc(O)n4nc(C)c(-c5ccc([N+](=O)[O-])cc5)c4n3)CC2)cc1OC
EC50 [1]: Not Active | IC50 [2]: Not Active

Cc1nn2c(O)cc(C3CCN(C(=O)OC(C)(C)C)CC3)nc2c1-c1ccc(Cl)cc1
EC50 [1]: Not Active | IC50 [2]: Not Active

Cc1nn2c(O)cc(C3CCN(C(=O)c4ccc(Br)nc4)CC3)nc2c1-c1ccc(F)cc1
EC50 ([1]; read-out: EC50): 12.3 µM | IC50 ([2]; read-out: IC50): 10 µM

Cc1nn2c(O)cc(C3CCN(C(=O)C(C)(C)C)CC3)nc2c1-c1ccc(F)cc1
EC50 [1]: Not Active | IC50 [2]: Not Active

Source: ChEMBL document CHEMBL4014306, “Pyrazolopyrimidines as Potent Stimulators for Transient Receptor Potential Canonical 3/6/7 Channels” (J Med Chem, 2017)
